To fix the notation:
B1: tRNA (parent)
chain: GUUCCGUUGGCGUAAUGGUAACGCGUCUCCCUCCUAAGGAGAAGACUGCGGGUUCGAGUCCCGUACGGAACG

This sample holds only a part of the variants without activity.

Variants of B1 are the subject of this series. As to the kind of experiment: yeast fitness relative to wild type (ratio to wild type); higher = fitter; tRNA-Arg(CCU), competitive growth, 37 C, YPD. The procedure, abridged: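 For this measurement, the tRNA-Arg(CCU) gene was varied by chemical synthesis at a 3% per-site mutation rate across 69 sites, and each variant was placed at the native genomic locus in Saccharomyces cerevisiae. The pooled strains went through a 24-hour competition in YPD at 37°C in six parallel replicates, with amplicons from start and end populations read by 100-nucleotide paired-end sequencing. Darwinian fitness relative to wild type followed from the change in each genotype's frequency. Genotypes needed ≥ 100 starting reads, and estimates < 0.5 were set to 0.5.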
As for GUUCCGUUGGCAUAAUGGUUACGCGUAUCCCCCCUAAGGAGAAGACUGCGGGUUUGAGUCCCGUACGAAACG, the yeast fitness was at most 0.5. The result for GUUCCGUUGGCAUAGUGGUAAUGCGUCUCCAUCCGAAGGAGAAGACUGCGGGUUCGAGUCUCGUCCGGAACG reads at most 0.5. As for GUUCCGUUGGCAUGAUGGUAACGCGUCUCGCUCCUAAGGAGAAGAAUGCGGGUUCGAGUCCCGUACGGAACG, the yeast fitness turned out to be 0.882. As to GUUCCGUUGGCAUAAUGGUUACGCGUCUCCCUCCUAAGGAGAAGACUGUGGGGUCGAGUCCCGUGCGGAACG, the yeast fitness is at most 0.5. For GUUCCGUUGGCAUAAUGGUAACGCGUCUCCCUCCUAAGGAGAAGACUGCGGGUUCGAGUCCCGUACGGAACG the value was 0.999; for GUUCCGUUGGCAUAAUGGUCACGCGUCUCCCUCCUAAGGAGAAGACUGCGGGUUCGAGUCCGGUACGGAACG, at most 0.5. For the variant GUUCCGUUGGUGUAAUGGUAACGCGUCUCCCUCCUAAGGAGAAGACUGCGGGUACGAGUCCUGUACGGAACG, the yeast fitness is at most 0.5. For the variant GUUCCGUUGGCAUACUGGUAACGCGUGUCCCUCCUAAGGAGAAGACUGGGGGUUCGAGUCCCGUACGGAACG, the yeast fitness was at most 0.5. For GUUCCGUUGGCAUGAUGGUAACGCGUGUCCCUCGUAUGGAGAAGACUGCGGGUUCGAGUCCCGAACGGAACG, the yeast fitness was at most 0.5. Turning to GUUCCGUUGGCAUGAUGGUGACGCGUCUCCCUCCUAAGGAGAAGACUGCGGGUUCGAGUCCCAUACGGAACG, the yeast fitness was at most 0.5. For the variant GUUCCGUUGGCAUAGUGGUAACGCGUCUCCCUCCUAAGGAGAAGACUGUGGGUUCGAGUCCCGUCCGGAGCG, the yeast fitness was at most 0.5.

Take GUUCCGUUGGCAUAUUGGUAACGCGUCUCCCUCCUAAGGAGAAGACUGCGAGUUCGAGUCCCGUUCGGAACG: the yeast fitness was at most 0.5. For GUUCCGUUGGUGUAAUGGUAACGCGUCUCCCUCCUAAGGAGAAGACUGCGGGUUCGAGUCCCGCGCGGAACG the value was 0.667; for GUUCCGUUGGUGUAAUGGUAACGCGUCUCCCUCCUAAGGAGAAGACUGCGGGUUCGAGACCCGGACGGAACG, at most 0.5. For GUUCCGUUGGCAUAAUGGUACCGCGUCUCCCUCCGAAGGAGAAGACUGCGAGUUCGAGUCCCGUACGGAACG the value was at most 0.5; for GUUCCGUUGGCAUUAUGGUAACGCGUCUCCCUCCUAAGGAGAAGACUGCGGGUUCGGGUCUCGUACGGAACG, at most 0.5; for GUUCCGUUGGCAUAGUGGUAAAGCGUCUCCCUCCUAAGGAGAAGACUGCGGGUUCGAGUCCCGUACGGAACG, 0.705. The result for GUUCCGUUGGCAUCAUGGUAACGCGUCUCCCUCGUAAGGAGAAGACUGCGGGUUUGAGUCCCGUACGGAACG reads at most 0.5; that for GUUCCGUUGGCAUAGUGGUAACGCGUCUCCCUCCUAAGGAGAACACUGCGGGUUCGAGACCCGUACGGAACG, at most 0.5. For the variant GUUCCGUUGGCAUAGUGGUAACGCGUCUCCAUCCUAAGGAGAAGACUGCGGGUUCGAGUCCCGUACGGAACG, the yeast fitness was at most 0.5. As for GUUCCGUUGGCAUAGUGGUAACGCGUCUCCCUCCUAAGGAGAAGACUGCGGGUUCGAGUCCCGUGCGGAACG, the yeast fitness worked out at 0.541. As for GUUCCGUUGGCAUCAUGGUAACGCGUCUCCCUCUUAGGGAGAAGACUGCGGGUUCGAGUCCCGUACGGAACG, the yeast fitness was at most 0.5. With GUUCCGUUGGCAUAAUGGUGACGCGCCUUCGUUCUAAGGAGUAGACUGCGGGUUCGAGUCCCGUACGGAACG, the yeast fitness is at most 0.5. The result for GUUCCGUUGGCAUAUUGGUAACGCGUCUCCCUCCUAAGGAGAAGACUGCGGGUUCGAGUCCCAUACGGAACG reads 0.601; that for GUUCCGUUGGCAUACUGGUAACGCGUCUCCUUCCUAAGGAGAAGACUGCGGGUUCGAGUCCUGUAGGGAGCG, at most 0.5.

Consider GUUCCGUUGGCAUAGUGGUAACGCGUCUCCCUCCUAAGGAGAAGACUACGGGUUCGAGUCCCGUACGGAACG, for which the yeast fitness is 0.763. As to GUUCCGUUGGCAUAGUGGUAACGCGUCUCCCUCCUAAGGAGAAGACUGCGGGUGCGAGUCCCGUACGGAACG, the yeast fitness was at most 0.5. Turning to GUUCCGUUGGCAUAGUGGUAACGCGUCUCCCUCCUAAGGAGAAGACUGCGGGUUCGAGUCCCGUCCGGAGCG, the yeast fitness is at most 0.5. Take GUUCCGUUGGUGUAAUGGUAACGCGUCUCCCUCCUAAGGAGAAGACUGCGGGGUCGAGUCCCGUACGGAACG: the yeast fitness was determined as 0.608.

On to GUUCCGUUGGUGUAAUGGUAACGCGUCUCCCUCCUAAGGAGAAGACUGCGGGAUCGAGUCCCGUACGGAACG, for which the yeast fitness worked out at 0.751. For GUUCCGUUGGCAUAAUGGUACCGCGUCUCCCUCCUAAGGAGAAGACUGCGGGUUCGAGUCCCGUACGGAACG the value was 0.643. In the case of GUUCCGUUGGCAUAAUGGUAGCGCGUCUCCCUCCUAAGGAGAAGACUGCGGGUUCGAGUCCCGUACGGAACG, the yeast fitness was found to be 1.04.

With GUUCCGUUGGCAUAGUGGUAACGCGUCUCCCUCCUAAGGAGAAGACUGCGGGUUCGAGUCCCGUCCGGCACG, the yeast fitness was at most 0.5. In the case of GUUCCGUUGGUGUAAUGGUAACGCGUCUCCCUCCUAAGGAGAAGACGGCGGGUUCGAGUCCCGUACGGAACG, the yeast fitness was 0.688. Consider GUUCCGUUGGCAUAAUGGUUACGCGUCUCCCUCCUAAGGAGAAGACUGCGGGUUCGAGUCCCGUACGGAACG, for which the yeast fitness amounted to 0.831. The result for GUUCCGUUGGUGUAAUGGUAACGCGUCUCCCUCCUAAGGAGAAGACUGCGGGUUCGAGCCCCGUACGGAACG reads 0.937. In the case of GUUCCGUUGGUGUAAUGGUAACGCGUCUCCCUCCUAAGGAGAAGACUGCGGGUUCGAGGCCCGUACGGAACG, the yeast fitness worked out at 0.786.
